Test results taken from ChEMBL document CHEMBL2413074, “Structure-based drug design using GPCR homology modeling: toward the discovery of novel selective CysLT2 antagonists” (Eur J Med Chem, 2013).
pIC50: −log10 of the molar value.

Columns and labels:
Format in all cases: functional, cell-based
[1] = biological target: T1, Cysteinyl leukotriene receptor 1 (Homo sapiens) (UniProt Q9Y271); experiment: Antagonist activity at CysLT1 receptor (unknown origin) expressed in human dU937 cells assessed as reduction in LTD4-induced cytosolic free Ca2+ level at 1 uM after 30 mins by fluorescence assay relative to control
T1 sequence (whole entry): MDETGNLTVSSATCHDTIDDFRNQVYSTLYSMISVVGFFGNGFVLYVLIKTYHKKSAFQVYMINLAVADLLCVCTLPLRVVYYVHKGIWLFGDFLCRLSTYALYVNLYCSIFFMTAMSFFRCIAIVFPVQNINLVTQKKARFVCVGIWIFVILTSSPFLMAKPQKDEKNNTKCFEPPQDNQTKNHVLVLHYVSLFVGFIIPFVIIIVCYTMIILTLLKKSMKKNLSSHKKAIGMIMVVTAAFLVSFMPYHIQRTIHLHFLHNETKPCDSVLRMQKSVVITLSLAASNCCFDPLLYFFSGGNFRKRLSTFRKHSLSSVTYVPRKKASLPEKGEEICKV

[2] = biological target: T2, Cysteinyl leukotriene receptor 2 (Homo sapiens) (UniProt Q9NS75); experiment: (§1) Antagonist activity at human recombinant CysLT2 receptor expressed in human HEK293 cells assessed as reduction in LTD4-induced cytosolic free Ca2+ level after 30 mins by fluorescence assay relative to control
T2 sequence (whole entry): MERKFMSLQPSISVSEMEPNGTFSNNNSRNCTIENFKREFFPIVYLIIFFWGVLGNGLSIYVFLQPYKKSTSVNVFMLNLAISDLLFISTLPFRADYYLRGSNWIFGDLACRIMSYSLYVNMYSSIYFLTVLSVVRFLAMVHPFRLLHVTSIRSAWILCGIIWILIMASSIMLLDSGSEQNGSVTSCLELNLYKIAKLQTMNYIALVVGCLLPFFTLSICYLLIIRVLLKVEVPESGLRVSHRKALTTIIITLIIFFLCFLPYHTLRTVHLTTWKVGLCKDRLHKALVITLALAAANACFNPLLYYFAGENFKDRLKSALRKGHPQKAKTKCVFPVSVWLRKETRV
Summary of the method: (§2)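 HEK293 cells stably transfected with pcDNA3.1(+)-hCysLT2 were grown at 37 °C in 5% CO2 and plated. After 24 h they were preincubated for 30 min in BSS with or without test compound. Cells were then stimulated with LTD4, with ATP as a positive stimulus. [Ca2+]i fluorescence was read at 37 °C (ex 485/em 525 nm). The response was taken as peak minus basal and expressed as % of BSS-only control.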

[3] = biological target: T3, Cysteinyl leukotriene receptor 2 (Homo sapiens, UniProt Q9NS75); experiment: as §1; summary of the method: as §2
T3 sequence (Q9NS75 whole entry): T2 sequence (whole entry)

[4] = biological target: T2, Cysteinyl leukotriene receptor 2 (Homo sapiens); experiment: Antagonist activity at human recombinant CysLT2 receptor expressed in human HEK293 cells assessed as reduction in LTD4-induced cytosolic free Ca2+ level at 1 uM after 30 mins by fluorescence assay relative to control
Summary of the method: as §2, with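 “stimulus.” for “stimulus. [Ca2+]i fluorescence was read at 37 °C (ex 485/em 525 nm).”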

inhibition [1] | Activity [2] | Imax [2] | pIC50 [3] | inhibition [4] | Compound
8.6% | – | – | – | – | CCCCCCCCOc1ccc(/C=C/C(=O)c2ccc(C(=O)O)cc2OCC(=O)O)cc1
35.7% | – | – | – | – | CCCCCCCCCCCCOc1ccc(/C=C/C(=O)c2cc(C(=O)O)ccc2OCC(=O)O)cc1
7% | Dose-dependent effect | 72.8% | 5.12 | 44% | O=C(O)COc1ccc(C(=O)O)cc1C(=O)/C=C/c1ccc(OCCCCOc2ccc(Cl)cc2)cc1
10.6% | – | – | – | – | CCCCCCCCCCCCOc1ccc(/C=C/C(=O)c2ccc(C(=O)O)cc2OCC(=O)O)cc1
4.8% | Dose-dependent effect | 80.5% | 6.60 | 70.5% | CCCCCCCCCCCCOc1cccc(/C=C/C(=O)c2cc(C(=O)O)ccc2OCC(=O)O)c1
– | – | – | – | 10.4% | N#CCOc1cc(C(=O)O)ccc1C(=O)/C=C/c1ccc(OCCCCOc2ccc(Cl)cc2)cc1
